Laboratory results: the EternaBench riboswitch data

Test system: MS2 coat protein
Test: apparent Kd, MS2 coat protein; higher = weaker binding; RNA-MaP array; FMN 200 µM where present
Outline: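 Each design was made on Illumina sequencing-chip clusters by stalled E. coli RNA polymerase and titrated with SNAP-549-labelled MS2 coat protein from 0.7 or 1.5 nM, doubling to 3 µM, in the absence and then the presence of constant ligand. The buffer was 100 mM Tris-HCl pH 7.5, 80 mM KCl, 4 mM MgCl2, BSA, DTT, yeast tRNA and Tween-20. The apparent Kd is the median of filtered per-cluster fits of binding curves, with green signal normalised to red-channel RNA signal and control-cluster median Fmax.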

[1] = designed as: OFF switch for flavin mononucleotide, no ligand
[2] = ligand present: flavin mononucleotide, designed as: OFF switch for flavin mononucleotide
[3] = designed as: ON switch for flavin mononucleotide, no ligand
[4] = ligand present: flavin mononucleotide, designed as: ON switch for flavin mononucleotide

Row | Sequence | apparent Kd [1] [nM] | apparent Kd [2] [nM] | apparent Kd [3] [nM] | apparent Kd [4] [nM]
1 | GCGAGUAAAGCAGGAUAUCUAUUGUCUCGGAAACAUGAGGAUCACCCAUGUAGAGAAGGGCUAAGUCAUACAAUUCGAACUCGC | 11.2 | 10.8 |  | 
2 | CGACAGCACACAGGAUAUCCUCGACUUUGUCGAGGAGAAGGGUGUAAACAUGAGGAUCACCCAUGUAUGCUGUCGAAAUUUAAU |  |  | 308 | 30.7
3 | UAACUGCAGAAGAUAAUAAUGAAUACAUGAGGAUCACCCAUGUAGGAUAUCGUCAGGAAUACUGACGAGAAGGACAUACUGCAG | 14.1 | 16.9 |  | 
4 | GUUGUUUCUGAGGAUAUUAUUUUUUUCGAUUGAUAAGAAGGCAGUACAUGAGGAUCACCCAUGUGGGUUGUUUG | 54.5 | 164 |  | 
5 | GCCUAUGUGGAGGAUAUCGACUUCGAAAGAAGUCGAGAAGGCCACACAUGAGGAUCACCCAUGUGAUGCCAGGC | 122 | 86 |  | 
6 | AAUAACAGAGGAUAUACUGUUUUAUGUGUUUAUUGUUUUGAACAUGAGGAUCACCCAUGUAGAAGGCUGAAUGA | 26.1 | 26.2 |  | 
7 | CAUACCUGUGAAGGAUAUACGUUGUUAGCUACCGUAGAAGGUCACAUGAGGAUCACCCAUGUCAAGGCAAGAACAUGAUCCGAA | 304 | 566 |  | 
8 | ACAGCGGCAGGAUAUGCAUGCUCCGACUUAUGCCUACAAAGACAUGAGGAUCACCCAUGUAGAAGGGCCAGCGG | 13.8 | 15.2 |  | 
9 | UUAUGACCGUAAAUAAGGUUGUCGAAGGAUAUUACAGGAGUACGAUCACAUGAGGAUCACCCAUGUAAGAAGGUCGAUACGCUG | 17 | 76.4 |  | 
10 | CGAUGUUAUGUCAGGAUAUACAUUGCGAAAGCAAUGUAGAAGGGACAUGAGGAUCACCCAUGUCCUAACCAUCG | 13.1 | 17.1 |  | 
11 | AAAAGGCAAGGAUAUACAUGAGGAUCACCCAUGUAAUUCCCGUCGGGAUGACCGAUAUGUAGAAGGUGCAUUAA | 20.1 | 43.4 |  | 
12 | AUAAGUUCGUCAGGAUAUACAUGAGACAGUAAUGUUUCAGGUAUGAUCACAUGAGGAUCACCCAUGUAGAAGGGACGAGCUUAU | 6.48 | 20.6 |  | 
13 | GCGCAGUCAGGAUAUGCCGCUGGCGAUCACCGUGGGCAAAGGCAGAAGGGACAUGAGGAUCACCCAUGUGGCGC | 72.1 | 32.9 |  | 
14 | CACUCAGGCACAUGAGGAUCACCCAUGUCCCGGAAGCCGAGACAGGAUAUGUGCCUCGAAUGUGCACAGAAGGGUCUACUAUGU |  |  | 374 | 264
15 | GGUACCAUCACAGGAUAUGCUUUCCUUUGGGAAGCAGAAGGGUGUAACAUGAGGAUCACCCAUGUGGUGCCCGGGCGUGAGCCC |  |  | 120 | 15.9
16 | GUACGGGAGGAGAAGGGCUAGGAGGUCCAGCUUAUGUGUGUUGCAACAUGAGGAUCACCCAUGUAGCAGGAUAUCCUCUGUACA | 46.3 | 332 |  | 
17 | UUUUAACAUGAGGAUCACCCAUGUGAGGAUAUCGAAAUUUAUAUUUAUAUUAAUUAUACGAGAAGGCACAUUUU | 79.2 | 104 |  | 
18 | GUGGCUGUUAGGCUUGCGUCGGCGACAGAAGGCCAACAUGAGGAUCACCCAUGUACAAAGACCAUGGAGGAUAUGUUGCCAAUG |  |  | 58.2 | 7.54
19 | GGAUGGUAGGGAGGAUAUGACAUGAGGAUCACCCAUGUGAAACGUCCUAGGUCAGAAGGCCCAUAAGUCAAAACCCAAAAUGUG | 16.7 | 153 |  | 

Row | Sequence | apparent Kd [1] [nM] | apparent Kd [2] [nM] | apparent Kd [3] [nM] | apparent Kd [4] [nM]
20 | GUAAUACAUGAGGAUCACCCAUGUCAAUGUAGUCGAGGAUAUGGGUAGCUAUGAGGCUUACUAGAAGGCGACGAGC |  |  | 210 | 39.3
21 | AAUAACAGAGGAUAUACUAUUUUAUGUAUUUAUUAUUUUAAACAUGAGGAUCACCCAUGUAGAAGGCUGAUUGA | 29.9 | 28.4 |  | 
22 | GUUAAGGUAGGAUAUACGAUAAGAUAGGGUAGAUAUAUAACACAUGAGGAUCACCCAUGUAGAAGGACCAAUUG | 38.3 | 105 |  | 
23 | AUAUUCAGAGGAUAUGCGCAUAGAUAAGACUUUUUUUCUUAACAUGAGGAUCACCCAUGUAGAAGGCUGUAAUA | 20.1 | 17.5 |  | 
24 | AUCUUGAGAGGAUAUACAUGAGGAUCACCCAUGUUGCUAACACCAUGAGCUCAUUUACGUAGAAGGCUCAUCCG | 17.7 | 17.2 |  | 
25 | UUGGACGUCGUAGGAUAUGUAGGAUAUUCCUACAUGAGGAUCACCCAUGUUGACAUGGAAGAAGGACACAAGGACGAUGUCCAU |  |  | 664 | 15.8
26 | GAUUAACAUGAGGAUCACCCAUGUGAGGAUAUGAACUUGCCCACUUACCCUUUAGAGUUUAGAAGGCGCAUUUC | 18.9 | 19 |  | 
27 | GUACGCUCAGGAUAUCAAGGGCUGUACAUGAGGAUCACCCAUGUUAUCUUGGUGUCAGCGUGAGAAGGGAGGGAAA | 26 | 32.7 |  | 
28 | UACAUGUGAGGAUAUUAGAUCGCUAACUGGCGGGAGCGAUCUGAGAAGGCACAUGAGGAUCACCCAUGUGUCGU | 16.9 | 40.2 |  | 
29 | UCCCUGUGAGGAUAUCUCGUUCCGGUGAAAUUAGCUAGAUGGGAGAAGGCACAUGAGGAUCACCCAUGUGACGA | 22 | 26.6 |  | 
30 | UUAUUAUGUGUAGGAUAUGCAUAUUACUAUUAUGCAGAAGGACAUGAGGAUCACCCAUGUAUAUUAUUAUUAUAUAUUAUAUAU | 14.9 | 22.4 |  | 
31 | GUGGUGUAGAUACAGGAUAUGUUGCUCGUAACAUGAGGAUCACCCAUGUAUCUAUGAGAUUAAAUGCAGAAGGGUGCACACCACG |  |  | 330 | 23.3
32 | AGGAGACAUGAGGAUCACCCAUGUGCACGGUGAAGAGGAUAUGUGCGUGGAGAGACACGGACAGAAGGCUUAAGAA |  |  | 65.3 | 33
33 | ACAUGAGGAUCACCCAUGUUAUUUGGGAAUUAAUUUAUUUGUAGAAGGAUGUUUUCUUGUUAGUCAUAGGAUAUACUAUUAAAU | 40.7 | 34.4 |  | 
34 | CCACGUCACAUGAACAUGAGGAUCACCCAUGUAAAUUCUCAUGAGGAUAUGGAUCCUAAUUGGAUCCAGAAGGCGUGGACGUGG |  |  | 1070 | 461
35 | GUGUAGGUAGGAUAUACAUGAGGAUCACCCAUGUGAAUAAGAUAGAAUAAGAUAAAGUGUAGAAGGACUAGUGU | 37 | 28.8 |  | 
36 | CCGGAUACGGGUAGCCUGACAUGAGGAUCACCCAUGUGAUCCAAGGAUAUGGAUCCUAAUUGGAUCCAGAAGGUGGUUGGCUAC |  |  | 682 | 369
37 | AAAAGACAUGAGGAUCACCCAUGUAAAGACGUAGGAGGAUAUGUAUGGAAACCAUACUGUACAGAAGGCCUUUGUC |  |  | 23.8 | 18.3
38 | AUAUAUCAUACAGGAUAUACAUGAGGAUCACCCAUGUGUUCUCCAUAAUUGACACCAAUUAUGCUGUAGAAGGGUAUGAUAUAU | 22.3 | 151 |  | 

Row | Sequence | apparent Kd [1] [nM] | apparent Kd [2] [nM] | apparent Kd [3] [nM] | apparent Kd [4] [nM]
39 | GCGUCGAGUGUGAGGAUAUGCUGGUCCUUGGAUCAGCAGAAGGCACAUGAGGAUCACCCAUGUGAAAACGAUGC | 22.7 | 140 |  | 
40 | AAAUGCUUGUCGAUGCUCGACAUGAGGAUCACCCAUGUAUAGCAGGAUAUGCAGAACUGACUCGUGCAGAAGGGCUAUACCUAA | 23.2 | 69.6 |  | 
41 | GCCGACCAGAAGUCGGUACGGAGGAGAAGGCGCCUCCUGGGUCCACAUGAGGAUCACCCAUGUGGCGAGGAUAUCCUCAGUUUU | 16.4 | 126 |  | 
42 | CGCACUGAUAGAGGAUAUGUUUUACAUGAGGAUCACCCAUGUGUACAAGGAUUAAUAUAUAAGUAACAGAAGGCUAUUUGUGCG | 6.55 | 5.85 |  | 
43 | GGCAAUAACGAGGAUAUCGUAUCGGAAACGAUACGAGAAGGUGUAACAUGAGGAUCACCCAUGUUCCUCAAGCC | 37.9 | 37.2 |  | 
44 | AUUAUUUAAGUCAGGAUAUCGUAUUUAUUUAAAUACGAGAAGGGACAUGAGGAUCACCCAUGUAAUAAAUUUUA | 14.2 | 20.4 |  | 
45 | CAGAAGUCAGGAUAUGCAUGGCGGGACUUGCGUCGUGGCGUGCAGAAGGGACAUGAGGAUCACCCAUGUAAAGU | 53.5 | 69.7 |  | 
46 | CUAAAUCAUGUAGGAUAUGCGUGGCGAAGCUAUGCAGAAGGACAUGAGGAUCACCCAUGUCUUUCUGUCUGCGUACAGACGGAA | 23.5 | 135 |  | 
47 | AUUAUUUAAGUCAGGAUAUCGUAUUUAUUUAAAUACGAGAAGGGACAUGAGGAUCACCCAUGUAAUAAAUUUUU | 16.9 | 22.9 |  | 
48 | GCCUACUGGCGAGGAUAUUCUGUGCGGUUCCGGCUCGUGUCUGUUACAUGAGGAUCACCCAUGUGGGAGAAGGUGUCUGUGGCC | 7.53 | 7.41 |  | 
49 | CUUUUGUGAGGAUAUUAGUAGUAAUUAAAUAAAAUUACUACUGAGAAGGCACAUGAGGAUCACCCAUGUUCCUC | 33.9 | 158 |  | 
50 | GUAACGCUUGACAUGAGGAUCACCCAUGUUAGAUUGUUAUGUCAGGAUAUAGUCUAGAAACUAGACUAGAAGGGAUAUGUUACU |  |  | 69.6 | 29.4
51 | AAUAACAGAGGAUAUACUAUUUUAUGUGUUUGUUAUUUUAAACAUGAGGAUCACCCAUGUAGAAGGCUGAGUAA | 26.7 | 26.9 |  | 
52 | AGUGUGUGGCAGGAUAUGCUGUUGAUUGGUGAAGCAGAAGGGUCUACAUGAGGAUCACCCAUGUAAGCGGUUGA | 53.1 | 225 |  | 
53 | CAGACGUGAGGAUAUCUGAUGUCUAACUUCGGUUAGACAUCAGAGAAGGCACAUGAGGAUCACCCAUGUCUGAA | 76.8 | 309 |  | 
54 | GGUACUCAAAGAGUACCAAUACGAACAUGAGGAUCACCCAUGUAGGAUAUGCUACAAAAGGAGUAGCAGAAGGACAUGUGCCUA | 13 | 60.8 |  | 
55 | CGCAAGUAUACAUGAGGAUCACCCAUGUCAGAAAGGGUAAUCAGAAGGUACUAUUAGAGAAAGAGUAAGGAUAUGAAAUUUGCG |  |  | 747 | 125
56 | UGAUCGAGAGAUCUUAGAUUCUGGUAGGAUAUACAUUAUGUUUGAAAUACAUGAGGAUCACCCAUGUAGAAGGACUAGAGUCUA | 6.71 | 11.7 |  | 
